Experimental data as given in ChEMBL document CHEMBL1130046, “Modulation of melphalan resistance in glioma cells with a peripheral benzodiazepine receptor ligand-melphalan conjugate” (J Med Chem, 1997).

Tests used:
C6 [1] = test: The compound was tested for cytotoxicity against C6 (Rat) Glioma cell lines; type: functional, cell-based
Method in brief: (§1)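 Adherent cells seeded in their usual medium and allowed to attach overnight at 37 °C. Drugs added fresh, melphalan in saline and others in ethanol (≤1% of well volume), then 48 h at 37 °C. SRB read-out: TCA fixation, SRB staining, dye taken up in 10 mM Tris, absorbance 560 nm. Growth expressed as % of control and IC50 calculated; two or three experiments. C6-MR selected by weekly 24 h melphalan steps starting at 10 µM. DAOY MR kept under 70-78 µM melphalan for 24 h every third passage.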

SF-188 = test: The compound was tested for cytotoxicity against SF-188 (human) Glioma cell lines; type: functional, cell-based; method in brief: as §1
RG2 = test: The compound was tested for cytotoxicity against RG-2 (Rat) Glioma cell lines; type: functional, cell-based; method in brief: as §1
Daoy [2] = test: The compound was tested for cytotoxicity against DAOY MR (human) Glioma cell lines; type: functional, cell-based; method in brief: as §1
D283 Med [3] = test: The compound was tested for cytotoxicity against D283 (human) Glioma cell lines; type: functional, cell-based
D341 cell line [4] = test: The compound was tested for cytotoxicity against D341 (human) Glioma cell lines; type: functional, cell-based
D341 cell line [5] = test: The compound was tested for cytotoxicity against D341 MR (human) Glioma cell lines; type: functional, cell-based
D283 Med [6] = test: The compound was tested for cytotoxicity against D283 MR (human) Glioma cell lines; type: functional, cell-based
Daoy [7] = test: The compound was tested for cytotoxicity against DAOY (human) Glioma cell lines; type: functional, cell-based; method in brief: as §1
Translocator protein [8] = target: T1, Translocator protein (Rattus norvegicus, UniProt P16257); test: The compound was tested for binding affinity against PBR(peripheral benzodiazepine receptor) in normal rat brain homogenate; type: tissue-based
T1 sequence (P16257 whole entry, looked up): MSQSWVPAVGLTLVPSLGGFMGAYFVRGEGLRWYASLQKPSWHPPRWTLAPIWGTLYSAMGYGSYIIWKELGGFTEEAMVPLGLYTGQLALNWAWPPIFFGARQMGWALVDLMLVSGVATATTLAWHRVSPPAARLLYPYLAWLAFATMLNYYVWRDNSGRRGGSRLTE
Method in brief: (§2)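 Competitive displacement of [3H]Ro 5-4864 (1 nM final, 86.9 Ci/mmol) on rat whole-brain homogenate (~200 µg protein, 50 mM Tris-HCl pH 7.4) or C6/RG-2 cell homogenate (4 µg protein, 50 mM Tris-citrate pH 7.4). Incubation 60 min at 0-4 °C, duplicate tubes. Nonspecific binding with 10 µM PK-11195. Bound ligand collected by glass-fibre filtration, counted by scintillation, fitted by nonlinear regression.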

SF-126 = test: The compound was tested for cytotoxicity against SF-126 (human) Glioma cell lines; type: functional, cell-based; method in brief: as §1
Translocator protein [9] = target: T1, Translocator protein; test: Binding affinity for PBR (peripheral benzodiazepine receptor) in rat C6 glioma cells; type: cell-based; method in brief: as §2
Daoy [10] = test: The compound was tested for cytotoxicity against DAOY(human) […] cell lines; type: functional, cell-based; method in brief: as §1
Daoy [11] = test: Glutathione (GSH) Concentrations DAOY cell line in Human Medulloblastoma Cells; type: functional
D283 Med [12] = test: Glutathione S-Transferase (GST) Activity against D 283 MR cell line in Human Medulloblastoma Cells; type: functional
Daoy [13] = test: Glutathione (GSH) Concentrations DAOY MR cell line in Human Medulloblastoma Cells; type: functional
D341 cell line [14] = test: Glutathione (GSH) Concentrations D341 cell line in Human Medulloblastoma Cells; type: functional
Daoy [15] = test: Glutathione S-Transferase (GST) Activity against DAOY cell line in Human Medulloblastoma Cells; type: functional
Daoy [16] = test: Glutathione S-Transferase (GST) Activity against DAOY MR cell line in Human Medulloblastoma Cells; type: functional
D283 Med [17] = test: Glutathione (GSH) Concentrations D 283 MR cell line in Human Medulloblastoma Cells; type: functional
D341 cell line [18] = test: Glutathione S-Transferase (GST) Activity against D341 MR cell line in Human Medulloblastoma Cells; type: functional
C6 [19] = test: The compound was tested for cytotoxicity against C6-MR (Rat) Glioma cell lines; type: functional, cell-based; method in brief: as §1
D341 cell line [20] = test: Glutathione (GSH) Concentrations D341 MR cell line in Human Medulloblastoma Cells; type: functional
Translocator protein [21] = target: T1, Translocator protein; test: Binding affinity for PBR (peripheral benzodiazepine receptor) in rat RG-2 glioma cells; type: cell-based, RG2; method in brief: as §2
D283 Med [22] = test: Glutathione S-Transferase (GST) Activity against D283 cell line in Human Medulloblastoma Cells; type: functional
D283 Med [23] = test: Glutathione (GSH) Concentrations D 283 cell line in Human Medulloblastoma Cells; type: functional
D341 cell line [24] = test: Glutathione S-Transferase (GST) Activity against D 341cell line in Human Medulloblastoma Cells; type: functional
[25] = target: Translocator protein (Rattus norvegicus) (UniProt P16257); test: Benzodiazepine receptor density in rat C6 glioma cells; type: cell-based; method in brief: as §2
Sequence of Translocator protein (Rattus norvegicus) (P16257 whole entry, looked up): as above

[26] = target: Translocator protein (Rattus norvegicus) (UniProt P16257); test: Benzodiazepine receptor density in normal rat brain homogenate; type: tissue-based; method in brief: as §2
[27] = target: Translocator protein (Rattus norvegicus) (UniProt P16257); test: Benzodiazepine receptor density in rat RG-2 glioma cells; type: cell-based; conditions: RG2; method in brief: as §2

O=C1CN=C(c2ccccc2)c2cc(Cl)ccc2N1 [NORDAZEPAM]
IC50 (C6 [1]): > 200 µM | IC50 (SF-188): > 100 µM | IC50 (RG2): > 200 µM | IC50 (Daoy [2]): > 200 µM | IC50 (D283 Med [3]): > 200 µM | IC50 (D341 cell line [4]): > 200 µM | IC50 (D341 cell line [5]): > 200 µM | IC50 (D283 Med [6]): > 200 µM | IC50 (Daoy [7]): > 200 µM | IC50 (Translocator protein [8]): 520 µM | IC50 (SF-126): > 100 µM

CCOC(=O)[C@@H](Cc1ccc(N(CCCl)CCCl)cc1)NC(=O)CCCN1C(=O)CN=C(c2ccccc2)c2cc(Cl)ccc21
IC50 (C6 [1]): 43.4 µM | IC50 (SF-188): 17.3 µM | IC50 (Translocator protein [9]): 289 µM | IC50 (Daoy [10]): 40 µM | GSH (Daoy [11]): 11.4 µM/g | GST activity (D283 Med [12]): 417.3 nM min-1 (mg of protein)-1 | GSH (Daoy [13]): 10.8 µM/g | GSH (D341 cell line [14]): 17.5 µM/g | IC50 (RG2): 34.3 µM | IC50 (Daoy [2]): 29.3 µM | IC50 (D283 Med [3]): 72.3 µM | GST activity (Daoy [15]): 88.7 nM min-1 (mg of protein)-1 | GST activity (Daoy [16]): 84 nM min-1 (mg of protein)-1 | GSH (D283 Med [17]): 50.7 µM/g | IC50 (D341 cell line [4]): 25 µM | IC50 (D341 cell line [5]): 32.8 µM | GST activity (D341 cell line [18]): 327.9 nM min-1 (mg of protein)-1 | IC50 (D283 Med [6]): 25 µM | IC50 (C6 [19]): 74.4 µM | GSH (D341 cell line [20]): 33.2 µM/g | IC50 (Translocator protein [21]): 390 µM | GST activity (D283 Med [22]): 150.6 nM min-1 (mg of protein)-1 | GSH (D283 Med [23]): 18.4 µM/g | IC50 (Translocator protein [8]): 327 µM | GST activity (D341 cell line [24]): 212.6 nM min-1 (mg of protein)-1 | IC50 (SF-126): 21 µM

CN1C(=O)CN=C(c2ccc(Cl)cc2)c2cc(Cl)ccc21 [RO-54864]
IC50 (C6 [1]): > 200 µM | IC50 (SF-188): 138 µM | Bmax (pM (mg of protein)-1) [25]: 22 | Bmax (pM (mg of protein)-1) [26]: 0.29 | IC50 (RG2): > 100 µM | Bmax (pM (mg of protein)-1) [27]: 33 | IC50 (SF-126): > 100 µM

N[C@@H](Cc1ccc(N(CCCl)CCCl)cc1)C(=O)O
IC50 (C6 [1]): 11 µM | IC50 (SF-188): 35.4 µM | IC50 (RG2): 15.2 µM | IC50 (Daoy [2]): 140 µM | IC50 (D283 Med [3]): 6.8 µM | IC50 (D341 cell line [4]): 12.4 µM | IC50 (D341 cell line [5]): 52.4 µM | IC50 (C6 [19]): 74.9 µM | IC50 (SF-126): 103 µM
